Measurements taken from ChEMBL document CHEMBL4229550, “An antimycobacterial pleuromutilin analogue effective against dormant bacilli” (Bioorg Med Chem, 2018).
≈ marks a conversion by molar mass, not a printed value. Calls of active or inactive are those of the source. The calls are words filed in the database; no cut-off is given here.

Experiments:
[1] = tested on: Vero; experiment: Cytotoxicity against African green monkey Vero cells assessed as reduction in cell viability after 72 hrs by MTT assay; assay type: cell-based; conditions: Chlorocebus sabaeus
How it was run: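 Vero cells were grown in complete EMEM with 10% FBS and exposed for 72 h to 0.78–200 µg/mL. The medium was then swapped for phenol-red-free EMEM and MTT was added. Formazan absorbance was read at 570 nm to give IC50.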

[2] = Selectivity index, ratio of IC50 for African green monkey Vero cells to MIC100 for replicating Mycobacterium tuberculosis H37Rv by MABA; assay type: toxicity; conditions: read-out: Selectivity Index
How it was run: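 Vero cells are cultured in EMEM with 10% FBS and exposed for 72 h to 0.78–200 µg/mL. Medium is switched to phenol-red-free EMEM, MTT is added, and formazan is read at 570 nm to give IC50. The selectivity index is Vero IC50 divided by the MABA MIC.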

[3] = tested on: Mycobacterium tuberculosis; experiment: Antibacterial activity against replicating Mycobacterium tuberculosis H37Rv incubated for 15 days under aerobic condition by MABA; assay type: functional; conditions: 360 h, read-out: MIC100
How it was run: (§1)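 Mtb H37Rv grown in 7H9/OADC at 37 °C with shaking to OD600 0.5. The 0.5-OD culture is exposed aerobically to serial dilutions for 15 days at 37 °C. Resazurin (0.02% stock) is then added for 4 h at 37 °C with shaking.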

[4] = tested on: Clostridioides difficile; experiment: Bactericidal activity against Clostridium difficile ATCC 700057 incubated for 24 hrs […] by MABA; assay type: functional; conditions: ATCC 700057, 24 h
[5] = tested on: Bacillus subtilis; experiment: Antibacterial activity against Bacillus subtilis ATCC 6051 incubated for 24 hrs under aerobic condition by MABA; assay type: functional; conditions: ATCC 6051, 24 h, read-out: MIC100
How it was run: (§2)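 Mid-log cultures at OD 0.5 were exposed to serial dilutions under aerobic conditions at 37 °C for 24 h. Resazurin was then added from a 0.08% stock for 1 h. MIC100 was the lowest concentration where the dye stayed blue (pink means growth). Absorbance was also read at 570 and 600 nm.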

[6] = tested on: Klebsiella pneumoniae; experiment: Bactericidal activity against Klebsiella pneumoniae ATCC 12019 incubated for 24 hrs under aerobic condition by MABA; assay type: functional; conditions: ATCC 12019, 24 h
[7] = tested on: Acinetobacter baumannii; experiment: Antibacterial activity against Acinetobacter baumannii ATCC 19606 incubated for 24 hrs under aerobic condition by MABA; assay type: functional; conditions: ATCC 19606 = CIP 70.34 = JCM 6841, 24 h, read-out: MIC100; how it was run: as §2
[8] = tested on: Escherichia coli; experiment: Bactericidal activity against Escherichia coli ATCC 10798 incubated for 24 hrs under aerobic condition by MABA; assay type: functional; conditions: ATCC 10798, 24 h
[9] = tested on: Staphylococcus aureus; experiment: Bactericidal activity against Staphylococcus aureus BAA 1683 incubated for 24 hrs under aerobic condition by MABA; assay type: functional; conditions: BAA 1683, 24 h
[10] = tested on: Enterococcus faecalis; experiment: Bactericidal activity against Enterococcus faecalis ATCC 19433 incubated for 24 hrs under aerobic condition by MABA; assay type: functional; conditions: ATCC 19433, 24 h
[11] = tested on: Staphylococcus aureus; experiment: Antibacterial activity against Staphylococcus aureus BAA 1683 incubated for 24 hrs under aerobic condition by MABA; assay type: functional; conditions: BAA 1683, 24 h, read-out: MIC100; how it was run: as §2
[12] = tested on: Streptococcus pneumoniae; experiment: Bactericidal activity against Streptococcus pneumoniae ATCC 6301 incubated for 24 hrs under aerobic condition by MABA; assay type: functional; conditions: ATCC 6301, 24 h
[13] = tested on: Acinetobacter baumannii; experiment: Bactericidal activity against Acinetobacter baumannii ATCC 19606 incubated for 24 hrs under aerobic condition by MABA; assay type: functional; conditions: ATCC 19606 = CIP 70.34 = JCM 6841, 24 h
[14] = tested on: Mycobacterium tuberculosis; experiment: Bactericidal activity against non-replicating Mycobacterium tuberculosis CDC1551 expressing tdTomato infected in mouse J774A.1 cells at 2 times MIC after 48 hrs by UV-Visible spectroscopic method; assay type: functional, organism-based
How it was run: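 J774A.1 macrophages are seeded at […] cells/well in DMEM and incubated overnight at 37 °C. They are infected with saline-washed Mtb CDC1551-tdTomato (10^6 bacteria, MOI ≈10), and extracellular bacteria are washed off with PBS. Treatment is at 2×MIC, with fluorescence emission read at 581 nm at 24, 48, 72 and 96 h. Survivors are confirmed by serial dilution and plating on 7H11.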

[15] = tested on: Klebsiella pneumoniae; experiment: Antibacterial activity against Klebsiella pneumoniae ATCC 12019 incubated for 24 hrs under aerobic condition by MABA; assay type: functional; conditions: ATCC 12019, 24 h, read-out: MIC100; how it was run: as §2
[16] = tested on: Escherichia coli; experiment: Antibacterial activity against Escherichia coli ATCC 10798 incubated for 24 hrs under aerobic condition by MABA; assay type: functional; conditions: ATCC 10798, 24 h, read-out: MIC100; how it was run: as §2
[17] = tested on: Enterococcus faecalis; experiment: Bactericidal activity against Enterococcus faecalis ATCC 349 incubated for 24 hrs under aerobic condition by MABA; assay type: functional; conditions: ATCC 349, 24 h
[18] = tested on: Staphylococcus aureus; experiment: Bactericidal activity against Staphylococcus aureus BAA 44 incubated for 24 hrs under aerobic condition by MABA; assay type: functional; conditions: BAA 44, 24 h
[19] = tested on: Mycobacterium tuberculosis; experiment: Bactericidal activity against replicating Mycobacterium tuberculosis H37Rv incubated for 15 days under aerobic condition by MABA; assay type: functional; conditions: 360 h; how it was run: as §1
[20] = tested on: Streptococcus pneumoniae; experiment: Antibacterial activity against Streptococcus pneumoniae ATCC 6301 incubated for 24 hrs under aerobic condition by MABA; assay type: functional; conditions: ATCC 6301, 24 h, read-out: MIC100; how it was run: as §2
[21] = tested on: Streptococcus salivarius; experiment: Bactericidal activity against Streptococcus salivarius ATCC 6301 incubated for 24 hrs under aerobic condition by MABA; assay type: functional; conditions: ATCC 6301, 24 h
[22] = tested on: Bacillus subtilis; experiment: Bactericidal activity against Bacillus subtilis ATCC 6051 incubated for 24 hrs under aerobic condition by MABA; assay type: functional; conditions: ATCC 6051, 24 h
[23] = tested on: Mycolicibacterium smegmatis; experiment: Antibacterial activity against Mycobacterium smegmatis ATCC 607 incubated for 48 hrs under aerobic condition by MABA; assay type: functional; conditions: ATCC 607, 48 h, read-out: MIC100
How it was run: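 Mid-log culture at OD 0.5 was incubated with serial dilutions aerobically at 37 °C for 48 h. Resazurin was then added from a 0.08% stock for 1 h. MIC100 was the lowest concentration that stayed blue; absorbance was also read at 570/600 nm.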

[24] = tested on: Enterococcus faecalis; experiment: Antibacterial activity against Enterococcus faecalis ATCC 349 incubated for 24 hrs under aerobic condition by MABA; assay type: functional; conditions: ATCC 349, 24 h, read-out: MIC100; how it was run: as §2
[25] = tested on: Staphylococcus aureus; experiment: Antibacterial activity against Staphylococcus aureus ATCC 25923 incubated for 24 hrs under aerobic condition by MABA; assay type: functional; conditions: ATCC 25923, 24 h, read-out: MIC100; how it was run: as §2
[26] = tested on: Enterococcus faecalis; experiment: Antibacterial activity against Enterococcus faecalis ATCC 19433 incubated for 24 hrs under aerobic condition by MABA; assay type: functional; conditions: ATCC 19433, 24 h, read-out: MIC100; how it was run: as §2
[27] = tested on: Staphylococcus aureus; experiment: Bactericidal activity against Staphylococcus aureus BAA 2094 incubated for 24 hrs under aerobic condition by MABA; assay type: functional; conditions: BAA 2094, 24 h
[28] = tested on: Staphylococcus aureus; experiment: Bactericidal activity against Staphylococcus aureus ATCC 25923 incubated for 24 hrs under aerobic condition by MABA; assay type: functional; conditions: ATCC 25923, 24 h
[29] = tested on: Staphylococcus aureus; experiment: Bactericidal activity against Staphylococcus aureus incubated for 24 hrs under aerobic condition by MABA; assay type: functional
[30] = tested on: Mycolicibacterium smegmatis; experiment: Bactericidal activity against Mycobacterium smegmatis ATCC 607 incubated for 48 hrs under aerobic condition by MABA; assay type: functional; conditions: ATCC 607, 48 h
[31] = tested on: Staphylococcus aureus; experiment: Antibacterial activity against Staphylococcus aureus BAA 44 incubated for 24 hrs under aerobic condition by MABA; assay type: functional; conditions: BAA 44, 24 h, read-out: MIC100; how it was run: as §2

## CC[C@@H](CO)NCCN[C@@H](CC)CO [ETHAMBUTOL]
[1]
  IC50: > 200 µg/mL
[2]
  selectivity ratio: > 256
[3]
  MIC: 0.78 µg/mL (≈ 3.82 µM)

## CO[C@H]1/C=C/O[C@@]2(C)Oc3c(C)c(O)c4c(O)c(c(/C=N/N5CCN(C)CC5)c(O)c4c3C2=O)NC(=O)/C(C)=C\C=C\[C@H](C)[C@H](O)[C@@H](C)[C@@H](O)[C@@H](C)[C@H](OC(C)=O)[C@@H]1C [RIFAMPIN]
[4]
  MBC: 0.78 µg/mL (≈ 0.948 µM)
[5]
  MIC: 0.3 µg/mL (≈ 0.365 µM)
[6]
  MBC: 3.13 µg/mL (≈ 3.8 µM)
[7]
  MIC: 2.35 µg/mL (≈ 2.86 µM)
[8]
  MBC: 25 µg/mL (≈ 30.4 µM)
[9]
  MBC: 0.2 µg/mL (≈ 0.243 µM)
[10]
  MBC: 1.56 µg/mL (≈ 1.9 µM)
[11]
  MIC: 0.15 µg/mL (≈ 0.182 µM)
[12]
  MBC: > 25 µg/mL
[13]
  MBC: 3.13 µg/mL (≈ 3.8 µM)
[14]
  Activity: Active
[15]
  MIC: 1.56 µg/mL (≈ 1.9 µM)
[16]
  MIC: 3.13 µg/mL (≈ 3.8 µM)
[17]
  MBC: > 25 µg/mL
[18]
  MBC: 25 µg/mL (≈ 30.4 µM)
[19]
  MBC: 0.01 µg/mL (≈ 0.0122 µM)
[20]
  MIC: 25 µg/mL (≈ 30.4 µM)
[21]
  MBC: > 25 µg/mL
[22]
  MBC: 0.4 µg/mL (≈ 0.486 µM)
[23]
  MIC: > 25 µg/mL
[24]
  MIC: > 25 µg/mL
[25]
  MIC: > 25 µg/mL
[26]
  MIC: 0.78 µg/mL (≈ 0.948 µM)
[27]
  MBC: 0.2 µg/mL (≈ 0.243 µM)
[1]
  IC50: > 200 µg/mL
[28]
  MBC: > 25 µg/mL
[29]
  MBC: 0.4 µg/mL (≈ 0.486 µM)
[30]
  MBC: > 25 µg/mL
[31]
  MIC: 6.25 µg/mL (≈ 7.59 µM)
